Common to all, as to format: cell-based
One experiment concerns the target T1, Glucocorticoid receptor (Homo sapiens, UniProt P04150).
T1 sequence (P04150 whole entry): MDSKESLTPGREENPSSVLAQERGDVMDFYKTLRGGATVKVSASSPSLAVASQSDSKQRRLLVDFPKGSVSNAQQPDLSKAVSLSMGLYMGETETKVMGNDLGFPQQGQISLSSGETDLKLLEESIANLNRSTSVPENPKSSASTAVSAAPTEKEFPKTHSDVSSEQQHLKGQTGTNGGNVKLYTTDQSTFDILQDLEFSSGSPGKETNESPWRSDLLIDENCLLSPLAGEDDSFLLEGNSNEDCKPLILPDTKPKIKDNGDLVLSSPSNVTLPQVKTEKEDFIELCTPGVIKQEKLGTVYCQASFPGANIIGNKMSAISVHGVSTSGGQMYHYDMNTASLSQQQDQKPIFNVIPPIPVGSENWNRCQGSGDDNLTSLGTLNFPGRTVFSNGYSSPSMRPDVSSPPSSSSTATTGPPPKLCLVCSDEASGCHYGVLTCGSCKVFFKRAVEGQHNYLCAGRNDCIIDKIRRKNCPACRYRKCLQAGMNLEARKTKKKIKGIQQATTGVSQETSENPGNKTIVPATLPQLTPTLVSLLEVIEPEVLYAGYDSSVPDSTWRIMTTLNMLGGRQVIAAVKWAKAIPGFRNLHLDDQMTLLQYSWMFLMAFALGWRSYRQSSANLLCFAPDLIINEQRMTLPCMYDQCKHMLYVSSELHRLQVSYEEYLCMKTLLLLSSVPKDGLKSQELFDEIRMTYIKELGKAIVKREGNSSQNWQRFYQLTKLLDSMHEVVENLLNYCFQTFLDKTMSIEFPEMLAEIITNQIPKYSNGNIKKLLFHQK
The experiment is described as follows: Modulation of glucocorticoid receptor in human SKGT4 cells assessed as receptor translocation from cytoplasm to nucleus after 4 hrs by Hoechst staining relative to Dexamethasone.

In experiment [1] the target is T2, Glucocorticoid receptor (Homo sapiens) (UniProt P04150).
T2 sequence (whole entry): T1 sequence (P04150 whole entry)
Briefly: Modulation of glucocorticoid receptor in human SKGT4 cells assessed as receptor translocation from cytoplasm to nucleus at 100 uM after 240 mins by Hoechst staining relative to Dexamethasone. Summed up: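 Time course in serum-starved SKGT-4 cells: 100 μM compound for 15, 30, 60, 120 or 240 min in 1% DMSO medium. Fixed, GR immunostained, Hoechst nuclear stain, high-content imaging. Background-corrected nuclear/cytoplasmic GR ratio normalised to Dex 100 nM; mean of two experiments in triplicate, compared with 1% DMSO.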

Experiment [2] concerns the target T3, Mineralocorticoid receptor (Homo sapiens) (UniProt P08235).
T3 sequence (whole entry): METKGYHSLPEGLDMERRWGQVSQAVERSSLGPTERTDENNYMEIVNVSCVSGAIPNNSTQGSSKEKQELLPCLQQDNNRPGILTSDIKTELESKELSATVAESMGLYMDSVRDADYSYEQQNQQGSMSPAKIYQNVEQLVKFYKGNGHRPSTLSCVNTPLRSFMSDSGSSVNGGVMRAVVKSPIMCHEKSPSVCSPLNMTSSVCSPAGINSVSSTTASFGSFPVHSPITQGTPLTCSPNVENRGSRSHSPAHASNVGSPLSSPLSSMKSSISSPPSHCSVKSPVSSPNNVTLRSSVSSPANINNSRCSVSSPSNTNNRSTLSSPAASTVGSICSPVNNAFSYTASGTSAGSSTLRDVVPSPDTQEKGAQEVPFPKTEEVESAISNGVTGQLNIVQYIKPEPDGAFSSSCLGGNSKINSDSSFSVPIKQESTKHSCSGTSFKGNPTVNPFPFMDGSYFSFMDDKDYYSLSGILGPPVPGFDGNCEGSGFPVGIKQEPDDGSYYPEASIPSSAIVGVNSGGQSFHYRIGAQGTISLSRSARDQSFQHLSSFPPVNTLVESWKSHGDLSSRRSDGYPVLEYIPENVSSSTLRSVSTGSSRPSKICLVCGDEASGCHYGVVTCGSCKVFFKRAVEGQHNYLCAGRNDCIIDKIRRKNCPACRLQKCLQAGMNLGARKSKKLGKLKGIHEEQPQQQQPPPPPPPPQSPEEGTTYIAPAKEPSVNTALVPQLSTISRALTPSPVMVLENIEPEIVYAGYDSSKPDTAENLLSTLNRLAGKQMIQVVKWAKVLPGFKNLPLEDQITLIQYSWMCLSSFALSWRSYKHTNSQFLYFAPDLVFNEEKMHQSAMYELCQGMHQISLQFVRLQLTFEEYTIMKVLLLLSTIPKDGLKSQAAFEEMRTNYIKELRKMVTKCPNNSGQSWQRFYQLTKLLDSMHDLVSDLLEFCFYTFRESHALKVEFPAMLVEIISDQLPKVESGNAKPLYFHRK
The experiment is described as follows: Modulation of mineralocorticoid receptor in human SKGT4 cells assessed as receptor translocation from cytoplasm to nucleus at 50 uM after 4 hrs by Hoechst staining.

The values below come from ChEMBL document CHEMBL1649063, “Ursodeoxycholic acid amides as novel glucocorticoid receptor modulators” (J Med Chem, 2011).

Calls of active or inactive are those of the source. The rule behind the calls is not given here.

As usually defined, the EC50 is the concentration that produces a half-maximal response.

For `C[C@H](CCC(=O)NCc1ccccc1)[C@H]1CC[C@H]2[C@@H]3[C@@H](O)C[C@@H]4C[C@H](O)CC[C@]4(C)[C@H]3CC[C@]12C`, the EC50 at Glucocorticoid receptor turned out to be 110 µM.
`C[C@H](CCC(=O)N1CCOCC1)[C@H]1CC[C@H]2[C@@H]3[C@@H](O)C[C@@H]4C[C@H](O)CC[C@]4(C)[C@H]3CC[C@]12C`: the EC50 on Glucocorticoid receptor amounted to 25.3 µM. Moreover, the outcome in experiment [1] was Active.
In the case of `C[C@H](C#N)[C@H]1CC[C@H]2[C@@H]3[C@@H](O)C[C@@H]4C[C@H](O)CC[C@]4(C)[C@H]3CC[C@]12C`, the EC50 on Glucocorticoid receptor was determined as 130 µM.
On to `CC(NC(=O)CC[C@@H](C)[C@H]1CC[C@H]2[C@@H]3[C@@H](O)C[C@@H]4C[C@H](O)CC[C@]4(C)[C@H]3CC[C@]12C)c1ccccc1` (stereo not given in full), for which the EC50 at Glucocorticoid receptor worked out at 124 µM.
For `C[C@H](CCC(=O)O)[C@H]1CC[C@H]2[C@@H]3[C@@H](O)C[C@@H]4C[C@H](O)CC[C@]4(C)[C@H]3CC[C@]12C`, in experiment [2], the outcome was inactive.
For `C[C@H](CCC(=O)NCCc1ccccc1)[C@H]1CC[C@H]2[C@@H]3[C@@H](O)C[C@@H]4C[C@H](O)CC[C@]4(C)[C@H]3CC[C@]12C`, the concentration for a half-maximal effect (EC50) at Glucocorticoid receptor worked out at 109 µM.
Take `C[C@H](CCC(=O)N1CCNCC1)[C@H]1CC[C@H]2[C@@H]3[C@@H](O)C[C@@H]4C[C@H](O)CC[C@]4(C)[C@H]3CC[C@]12C`: the EC50 at Glucocorticoid receptor was determined as 50.8 µM.
Consider `C[C@H](CCC(=O)NC1CC1)[C@H]1CC[C@H]2[C@@H]3[C@@H](O)C[C@@H]4C[C@H](O)CC[C@]4(C)[C@H]3CC[C@]12C`, for which, at Glucocorticoid receptor, the EC50 was determined as 7.3 µM. The result in experiment [1] was Active.
For `C[C@H](CCC(=O)N1CCN(Cc2ccccc2)CC1)[C@H]1CC[C@H]2[C@@H]3[C@@H](O)C[C@@H]4C[C@H](O)CC[C@]4(C)[C@H]3CC[C@]12C`, in that order: 5.6 µM and “Active”.
Regarding `C[C@H](C(=O)O)[C@H]1CC[C@H]2[C@@H]3[C@@H](O)C[C@@H]4C[C@H](O)CC[C@]4(C)[C@H]3CC[C@]12C`, the EC50 on Glucocorticoid receptor worked out at 99.7 µM.
On to `C[C@H](CCC#N)[C@H]1CC[C@H]2[C@@H]3[C@@H](O)C[C@@H]4C[C@H](O)CC[C@]4(C)[C@H]3CC[C@]12C`, for which, on Glucocorticoid receptor, the EC50 was found to be 101 µM.
Still for that read-out and setting: for `C[C@H](CC(=O)O)[C@H]1CC[C@H]2[C@@H]3[C@@H](O)C[C@@H]4C[C@H](O)CC[C@]4(C)[C@H]3CC[C@]12C` [NORUCHOLIC ACID] the value was 105 µM.
